Assay outcomes: PubChem BioAssay, several laboratories
Lipid droplet: inhibitors of hepatocyte lipid droplet formation, primary screen, imaging, high-throughput imaging, BODIPY stain; inhibition, % at 6.5 µM; 240,000 tested, 0.4% active; AID 1656, 2009; AML12 mouse hepatocytes, oleate lipid droplets;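 active means lipid droplet intensity inhibited by at least 50%, with more than 500 cells counted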
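System: AML12 hepatocytes (mouse). Probe or stimulus: oleic acid at 100 µM to induce lipid droplet formation. Times: overnight treatment with compound plus oleate. Detection: Image-based BODIPY and DAPI two-channel analysis. Evaluation: percent inhibition of filter-corrected integrated lipid droplet intensity per well.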
SR-BI HDL uptake: inhibitors of SR-BI mediated HDL lipid uptake, primary screen, ldlA[mSR-BI] cells, fluorescence, single point; Scavenger receptor class B member 1 (Mus musculus), Q61009; ldlA[mSR-BI] CHO cells, DiI-HDL uptake fluorescence, 3 h; inhibition, % at 12.5 µM; 320,000 tested, 0.96% active; AID 488896, 2010;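 active means mean replicate inhibition of at least 70% and a set share of replicates each scoring 70 or more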;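 further: 0% = median of neutral control wells and 100% = median of positive control wells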
Target sequence (Q61009 whole entry, looked up): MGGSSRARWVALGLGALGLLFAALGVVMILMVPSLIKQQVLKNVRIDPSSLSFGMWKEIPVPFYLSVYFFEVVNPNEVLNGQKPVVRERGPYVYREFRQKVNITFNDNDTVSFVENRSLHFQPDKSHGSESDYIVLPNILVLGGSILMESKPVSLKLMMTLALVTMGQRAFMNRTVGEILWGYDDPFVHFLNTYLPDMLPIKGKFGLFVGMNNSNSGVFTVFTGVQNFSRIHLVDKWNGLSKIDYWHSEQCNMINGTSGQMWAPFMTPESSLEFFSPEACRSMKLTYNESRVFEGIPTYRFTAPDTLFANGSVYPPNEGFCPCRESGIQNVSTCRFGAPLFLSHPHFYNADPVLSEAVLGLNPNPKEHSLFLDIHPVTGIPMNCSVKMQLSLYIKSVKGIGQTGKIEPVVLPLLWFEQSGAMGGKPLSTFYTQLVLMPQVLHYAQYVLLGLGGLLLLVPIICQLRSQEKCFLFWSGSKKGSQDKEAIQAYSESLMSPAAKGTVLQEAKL
NOD2-RIPK2 inh: NOD2-RIPK2 binding disruptors in cells, primary screen, fluorescence, CHO cells, BLA complementation. Receptor-interacting serine/threonine-protein kinase 2 (Homo sapiens), O43353. CCF4 ratio. inhibition, % at 4.98 µM. 360,000 tested, 0.38% active. AID 624267, 2012; in the data active means inhibition above about 21%;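 further: 0% = vehicle only and 100% = reference blocker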
TLR9-MyD88 block: inhibitors of TLR9-MyD88 association in cells, primary screen, cell-based, CHO, BLA complementation, fluorescence; Toll-like receptor 9 (Homo sapiens) + Myeloid differentiation primary response protein …; CCF4 FRET ratio; inhibition, % at 4.98 µM; 340,000 tested, 0.21% active; AID 504734, 2011;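 active means inhibition above the mean over all tested compounds plus 3 SD, cut at about 21% in these data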;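 further: 0% = DMSO only wells and 100% = clavulanate BLA inhibitor control wells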
TLR4 MyD88 comp: inhibitors of TLR4-MyD88 association in cells, primary screen, cell-based, HeLa CL3-4, BLA complementation, FRET ratio | Toll-like receptor 4 (Homo sapiens) + Myeloid differentiation primary response protein … | HeLa CL3-4 TLR4/MyD88 BLA complementation | inhibition, % at 8.4 µM | 200,000 tested, 0.18% active; in the data active means inhibition above about 25%;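 further: 0% = vehicle and 100% = reference inhibitor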
SR-BI uptake up: activators of SR-BI mediated DiI-HDL uptake, primary screen, ldlA[mSR-BI] CHO cells, DiI fluorescence; 3 h; 100 = double the neutral-control signal; activation, % at 12.5 µM; 320,000 tested, 0.096% active; AID 504775, 2011;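 active means mean replicate activation of at least 60% and every replicate at or above 60%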;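 further: 0% = median plate neutral-control signal and 100% = twice that signal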
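Material – SR-BI-overexpressing, LDLR-lacking CHO cells · Medium – BSA-supplemented, HEPES-buffered Ham's F12, pH 7.4 · Doses – single concentration · Times – compound with DiI-HDL co-incubation, 3 h at 37 °C · Measured by – bottom-read fluorescence, 550/595 nm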
* = called active by the depositor; nt = no result given. This is a sample that favours compounds with a hit; in the whole collection about 1.6% have one here.

SMILES	Lipid droplet	SR-BI HDL uptake	NOD2-RIPK2 inh	TLR9-MyD88 block	TLR4 MyD88 comp	SR-BI uptake up
Cn1nc(-c2ccc(Cl)cc2)c2cc(C(=O)NCCN3CCOCC3)sc21	nt	86*	0	-1	-12	-86
COc1ccccc1NC(=O)c1ccc(NC(=O)c2cc3c(s2)CCC3)cc1	15	73*	-7	-5	-3	-73
COc1cccc(C2=CC(c3ccccc3)n3nnnc3N2)c1 (stereo unspecified)	nt	-1	4	8	0	1
Cc1ccccc1N1CCN(C(=S)c2ccc(-c3cccc([N+](=O)[O-])c3)o2)CC1	-12	65	-4	0	-8	-65
O=C(CN1C2CCCC1CC(NC(=O)c1ccccc1)C2)Nc1nccs1 (stereo unspecified)	2	-14	-9	1	-6	14
CCCCN1C(=O)/C(=C/C=C2\SCCN2C)SC1=S	8	71*	-5	-3	-1	-71
COc1cc2ccccc2cc1C(=O)OCC(=O)N(C)c1c(N)n(Cc2ccccc2)c(=O)[nH]c1=O	nt	40	-17	-7	nt	-40
CC(=O)c1c(C(C)=O)c(C)n(-c2nc(-c3ccc(C)c(C)c3)c(C)s2)c1C	4	76*	-11	15	-7	-76
CC(=O)c1cccc(NC(=O)c2cc(S(=O)(=O)N3CCOCC3)cs2)c1	2	78*	4	-10	nt	-78
O=C(COc1coc(CN2CCc3ccccc3C2)cc1=O)Nc1cccc(Cl)c1	nt	15	-8	-32	nt	-15
Cc1ccc(S(=O)(=O)N2CCC(=O)N([C@H](COCc3ccc(Cl)cc3)C(C)C)CC2)cc1	nt	nt	1	nt	nt	nt
COc1ccc(/C(C)=N\Nc2nc(-c3ccccc3)cc(=O)[nH]2)cc1	2	73*	-20	1	-11	-73
CCOC(=O)N1CCN(C(=O)c2cn(CC)c3ccc(S(=O)(=O)N4CCCCC4)cc3c2=O)CC1	-13	-24	3	-8	-12	24
CCOCCCNC(=O)c1ccc2nc(-c3ccc(OC)c(OC)c3)c(-c3ccc(OC)c(OC)c3)nc2c1	12	62	2	-7	nt	-62
CC(NC(=O)Cc1ccccc1F)c1ccc(F)cc1 (stereo unspecified)	-4	-13	-6	0	3	13
COc1ccc(/C=N/NC(=O)c2cccc(NC(=O)c3ccccc3Cl)c2)c(OC)c1	39	77*	-5	10	6	-77
CCOC(=O)Nc1sc(C)nc1-c1ccccc1	nt	20	1	-5	0	-20
CS(=O)(=O)c1ncc(CO)n1Cc1ccccc1	-9	-16	-3	-7	19	16
CCOc1ccccc1CN1CCNC(=O)C1CC(=O)NCc1cc(C)n(C)n1 (stereo unspecified)	-6	-13	8	0	nt	13
CC(C)(C)C(=O)Nc1ccc(C(=O)N/N=C/c2ccccc2OC(=O)c2ccccc2)cc1	nt	122*	-12	0	-9	-122
COc1cc(/C=C/C(=O)N2CCN(CC(O)COc3ccccc3)CC2)cc(OC)c1OC (stereo unspecified)	nt	79*	-1	-3	2	-79
COc1cccc(C2/C(=C(/O)c3ccc4c(c3)CC(C)O4)C(=O)C(=O)N2CCCn2ccnc2)c1 (stereo unspecified)	3	3	3	6	nt	-3
COC(=O)NC(=C(Cl)Cl)S(=O)(=O)c1ccccc1	-16	-73	-1	-5	-6	73*
O=C(CSc1nnc(COc2ccc(Cl)cc2)o1)N1c2ccccc2CCc2ccccc21	nt	75*	-5	-3	0	-75
CCc1ccc(N=C2NC(=O)/C(=C/c3cc(Br)c(OCC(=O)O)c(OC)c3)S2)cc1	7	1	-4	-12	nt	-1
SMILES	Lipid droplet	SR-BI HDL uptake	NOD2-RIPK2 inh	TLR9-MyD88 block	TLR4 MyD88 comp	SR-BI uptake up
CC(C)n1ncc2c(C(=O)Nc3cccc(S(=O)(=O)N(C)C)c3)cc(C3CC3)nc21	nt	76*	-9	5	nt	-76
COc1ccccc1N1CCN(C(=O)CCC(=O)N2CCN(c3ccccc3OC)CC2)CC1	3	70*	3	-1	nt	-70
N#Cc1c(C(F)(F)F)cc(-c2ccco2)nc1SCc1ccccn1	0	30	10	16	-6	-30
O=C(N/N=C/c1ccccc1O)C(=O)Nc1ccccn1	1	88*	1	3	1	-88
COc1ccc(/C=N/Nc2ccc(C(=O)O)cc2)c(OC)c1OC	-9	4	-5	-3	nt	-4
Cc1cc(Nc2nn(C)c(N)c2C#N)ccc1F	-2	-3	-5	-10	-7	3
COc1ccc(/C(C)=N/Nc2nc(C)cc(-c3ccccc3)n2)cc1	nt	nt	-11	nt	nt	nt
O=C(NCCCN1CCCC1)c1[nH]c(C(F)(F)F)nc1-c1ccccc1	nt	nt	-3	nt	nt	nt
COc1ccc(-c2[nH]c(-c3ccc(SC)cc3)nc2SCC(=O)Nc2nccs2)cc1	-24	87*	-7	-9	-5	-87
CCOc1ccc(NC(=O)/C(C#N)=C\c2ccc(N3CCCC3)c(C)c2)cc1	nt	101*	3	9	nt	-101
COc1cccc(C(=O)NCC2(c3ccc(OC)c(OC)c3)CCCC2)c1	4	7	-6	-7	nt	-7
O=C(O)c1ccccc1C(=O)Nc1ccccc1	9	4	1	-4	13	-4
NC(=O)c1ccccc1NC(=O)CN1CCCCCC1	12	-11	2	-1	nt	11
COc1cc(C2=NOC(C(=O)N3CCN(c4ccc(F)cc4)CC3)C2)cc(OC)c1OC (stereo unspecified)	nt	79*	-5	4	1	-79
C/C(=N\NS(=O)(=O)c1ccccc1)c1cc(Cl)cc(Cl)c1O	13	-4	4	-3	-4	4
CCOc1ccccc1NC(=O)c1cccc2ccccc12	-1	70*	6	4	nt	-70
CCOC(=O)c1c(-c2ccccc2)csc1NC(=O)/C(C#N)=C\c1ccc(O)c(OC)c1	nt	85*	1	7	nt	-85
Cc1ccc(C)c(OCC(=O)NNC(=O)c2ccc(NC(=O)C3CC3)cc2)c1	8	74*	-1	-3	nt	-74
Cc1ccnc(NC(=O)c2ccc(S(=O)(=O)N3CCCC3)cc2)c1	nt	-2	1	4	nt	2
CCN(CC)S(=O)(=O)c1cccc(NC(=O)/C=C/c2cccc([N+](=O)[O-])c2)c1	-19	54	-5	-5	-8	-54
